In all, about 130,000 compounds went through this assay and about 900 (0.69%) were called active. The list comes from a sample in which actives are over-represented; it also holds similar structures and randomly drawn compounds. Values without a mark were called inactive.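 Rule for the calls: active = inhibition above a set limit, placed 3 SD over the median of all compounds (cut at about 26% in these data); inactive = the rest.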
assay: rescue of nicotinamide-shortened yeast lifespan – S. cerevisiae, OD615, primary screen (AID 775);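 note: 0% = nicotinamide-treated wells and 100% = cells grown without nicotinamide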; conditions: S. cerevisiae growth with nicotinamide, at 10 µM, stronger effect = higher value, deaD strain in restrictive glucose medium
Outline: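 Measured by: optical density (absorbance) at 615 nm; System: modified budding yeast, DeaD strain; Medium: restrictive CSMM-D dextrose medium; Timing: 4 h preincubation then 48 h treatment at 30 °C.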

Row | Compound | inhibition of the nicotinamide effect
1 | C=CCn1c(O)c(/C=N/N2CCOCC2)c(=O)[nH]c1=S | -2.87%
2 | COc1cc(C(c2c(O)c3ccccc3oc2=O)c2c(C)n(C)n(-c3ccccc3)c2=O)ccc1O (stereo not given) | 0.56%
3 | CN(C)C(=O)Oc1cc(=O)n2c3c(cccc13)CCC2 | -0.91%
4 | CN(C)CC1CCCCC1OC(=O)c1ccc(Cl)c(Cl)c1 (stereo not given) | 2.28%
5 | O=C(N/N=C/c1c(O)n(Cc2ccccc2)c(=O)[nH]c1=O)c1ccccc1 | -4.35%
6 | CN1CCN(C(=S)SCC(=O)Nc2ccc(Cl)cc2C(=O)c2ccccc2)CC1 | 2.18%
7 | Cn1c(O)c(C=NCCCC(=O)O)c(=O)n(C)c1=O | -5.17%
8 | O=C(CCNS(=O)(=O)c1ccccc1)Nc1ccc(Cl)cc1C(=O)c1ccccc1 | 0.6%
9 | Cc1ccc(-n2c(-c3ccc([N+](=O)[O-])cc3)nc3ccccc3c2=O)cc1 | 2.14%
10 | CCCCCn1c(=O)c(C(=O)Nc2c(C)n(C)n(-c3ccccc3)c2=O)c(O)c2ccccc21 | 0.87%
11 | O=C1NC(=O)N(c2ccc(F)cc2)C(=O)/C1=C/c1ccc2c(c1)CCCN2Cc1ccccc1 | -3.32%
12 | CCCCCn1c(=O)c(C(=O)NCc2ccccn2)c(O)c2ccccc21 | 36.3% (active)
13 | CC(=C1C(=O)c2ccccc2C1=O)N1CCN(CCN=Cc2c(O)n(C)c(=O)n(C)c2=O)CC1 | 26.9% (active)
14 | Cc1ccc(-n2c(C)cc(/C=C3\C(=O)NC(=O)N(C)C3=O)c2C)cc1C | 4.25%
15 | Cc1ccnc(-n2c(C)cc(/C=C3\C(=O)NC(=S)N(C)C3=O)c2C)c1 | 43.7% (active)
16 | CNC(=S)N/N=C1\C2CN3CCN(C2)CC1(c1ccccc1)C3 | 6.05%
17 | CC(C(=O)Nc1ccc(Cl)cc1Cl)N1CC=C(c2ccccc2)CC1 (stereo not given) | -1.28%
18 | CC(=NC1CCN(Cc2ccccc2)CC1)c1c(O)n(C)c(=O)n(C)c1=O | -9.29%
19 | COc1ccc(C(=O)CC2C(=O)N(C)C(=O)N(C)C2=O)cc1 | 31% (active)
20 | COc1ccc(C(=O)C2CN(C)CC2C(=O)c2ccc(OC)cc2)cc1 (stereo not given) | -7.58%

Source: PubChem BioAssay AID775 (SRMLSC, 2007)
